The record followed here is ChEMBL document CHEMBL3244169, “(1-(3-(Phenothiazin-10-yl)propyl)-4-piperidinyl)phenylmethanones, a novel class of long-acting neuroleptic agents” (J Med Chem, 1978).

Active and inactive are the calls of the source. The rule behind the calls is not given here. Bounds are passed on as bounds.

Series [1] has as its system Mus musculus. Kind of series: Neuroleptic activity in mouse assessed as suppression of conditioned avoidance behavior by measuring mean correct responses level at 10 mg/kg, ip administered 8 hrs prior to electric shock challenge. To be noted: route intraperitoneal. The class given is functional. The method, boiled down: (§1)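 After 20 s a solenoid pushed each mouse back onto the grid, leaving 5 s to return and avoid the next shock. Trained mice reaching 90–100% correct avoidance (3–5 per group) received 10 mg/kg ip. Twenty trials were run before dosing and at intervals after. Percent correct avoidance per animal was averaged per group.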

The subject of series [2] is Mus musculus. Kind of series: Neuroleptic activity in mouse assessed as suppression of conditioned avoidance behavior by measuring mean correct responses level at 10 mg/kg, ip administered 1 day prior to electric shock challenge. The class given is functional. To be noted: route intraperitoneal. The method, boiled down: as §1
Series [3] has as its system Mus musculus. Kind of series: Neuroleptic activity in mouse assessed as suppression of conditioned avoidance behavior by measuring mean correct responses level at 10 mg/kg, ip administered 2 days prior to electric shock challenge. The class given is functional. The conditions noted are these: route intraperitoneal. The method, boiled down: as §1
In series [4] the test system is Mus musculus. Kind of series: Neuroleptic activity in mouse assessed as suppression of conditioned avoidance behavior by measuring mean correct responses level at 10 mg/kg, ip administered 4 hrs prior to electric shock challenge. Format: functional. The conditions noted are these: route intraperitoneal. The method, boiled down: as §1
Series [5] concerns Mus musculus. Kind of series: Neuroleptic activity in ip dosed ICR-DUB mouse assessed as survival administered 1 hr prior to d-amphetamine challenge measured after 24 hrs. The class given is functional.
Series [6] deals with Mus musculus. In words: Neuroleptic activity in ip dosed ICR-DUB mouse assessed as survival administered 4 hrs prior to d-amphetamine challenge measured after 24 hrs. Format: functional.
Series [7] has as its system Mus musculus. Kind of series: Neuroleptic activity in ip dosed ICR-DUB mouse assessed as survival administered 16 hrs prior to d-amphetamine challenge measured after 24 hrs. The class given is functional.
Series [8] concerns Mus musculus. In words: Neuroleptic activity in ip dosed ICR-DUB mouse assessed as survival administered 2 days prior to d-amphetamine challenge measured after 24 hrs. The class given is functional.
Series [9] has as its system Mus musculus. In words: Neuroleptic activity in ip dosed ICR-DUB mouse assessed as survival administered 3 days prior to d-amphetamine challenge measured after 24 hrs. The class given is functional.
In series [10] the test system is Mus musculus. In words: Neuroleptic activity in ip dosed ICR-DUB mouse assessed as survival administered 7 days prior to d-amphetamine challenge measured after 24 hrs. Format: functional.
Series [11] relates to Mus musculus. In words: Neuroleptic activity in mouse assessed as suppression of conditioned avoidance behavior by measuring mean correct responses level at 10 mg/kg, ip administered immediately prior to electric shock challenge. Format: functional. To be noted: route intraperitoneal. The method, boiled down: as §1
For series [12], the system named is Mus musculus. In words: Neuroleptic activity in mouse assessed as suppression of conditioned avoidance behavior by measuring mean correct responses level at 10 mg/kg, ip administered 1 hr prior to electric shock challenge. The class given is functional. To be noted: route intraperitoneal. The method, boiled down:
as §1

Series [13] has as its system Mus musculus. Kind of series: Neuroleptic activity in mouse assessed as suppression of conditioned avoidance behavior by measuring mean correct responses level at 10 mg/kg, ip administered 2 hrs prior to electric shock challenge. Format: functional. The conditions noted are these: route intraperitoneal. The method, boiled down:
as §1

The subject of series [14] is Mus musculus. In words: Neuroleptic activity in mouse assessed as suppression of conditioned avoidance behavior by measuring mean correct responses level at 10 mg/kg, ip administered 3 days prior to electric shock challenge. Format: functional. To be noted: route intraperitoneal. The method, boiled down:
as §1

Series [15] has as its system Mus musculus. In words: Neuroleptic activity in ip dosed ICR-DUB mouse assessed as survival administered 4 days prior to d-amphetamine challenge measured after 24 hrs. The class given is functional.
The subject of series [16] is Mus musculus. Kind of series: Neuroleptic activity in ip dosed ICR-DUB mouse assessed as survival administered 5 days prior to d-amphetamine challenge measured after 24 hrs. Format: functional.
Series [17] deals with Mus musculus. In words: Toxicity in ICR-DUB mouse assessed as depression at 60 mg/kg, ip measured for 5 days. The arrangement: dose 60 mg/kg, route intraperitoneal. The class given is organism-based. To be noted: in vivo, 120 h.
In series [18] the test system is Mus musculus. In words: Toxicity in ICR-DUB mouse assessed as reduction in food intake at 60 mg/kg, ip. Format: organism-based. To be noted: in vivo. The arrangement: dose 60 mg/kg, route intraperitoneal.
The subject of series [19] is Mus musculus. Kind of series: Toxicity in ICR-DUB mouse assessed as grooming of coat at 60 mg/kg, ip. The arrangement: dose 60 mg/kg, route intraperitoneal. To be noted: in vivo. Format: organism-based.
The subject of series [20] is Mus musculus. In words: Neuroleptic activity in mouse assessed as suppression of conditioned avoidance behavior by measuring mean correct responses level at 10 mg/kg, ip administered 4 days prior to electric shock challenge. Format: functional. The conditions noted are these: route intraperitoneal. The method, boiled down:
as §1

In series [21] the test system is Mus musculus. In words: Toxicity in ICR-DUB mouse assessed as grooming at 50 mg/kg, ip measured during first 24 hrs. The class given is organism-based. The arrangement: dose 50 mg/kg, route intraperitoneal. To be noted: in vivo.
Series [22] relates to Mus musculus. Kind of series: Neuroleptic activity in ip dosed ICR-DUB mouse assessed as survival administered 6 days prior to d-amphetamine challenge measured after 24 hrs. Format: functional.
For series [23], the system named is Mus musculus. In words: Toxicity in ICR-DUB mouse assessed as CNS depression at 50 mg/kg, ip measured for 24 hrs. To be noted: in vivo. The class given is organism-based. The arrangement: dose 50 mg/kg, route intraperitoneal.
For series [24], the system named is Mus musculus. In words: Toxicity in ICR-DUB mouse assessed as mild sedation at 50 mg/kg, ip measured for 6 days. Format: organism-based. The arrangement: dose 50 mg/kg, route intraperitoneal. The conditions noted are these: in vivo, 144 h.
The subject of series [25] is Mus musculus. Kind of series: Toxicity in ICR-DUB mouse assessed as body weight loss at 50 mg/kg, ip. Also noted: dose 50 mg/kg, route intraperitoneal. To be noted: in vivo. The class given is organism-based.
In series [26] the test system is Mus musculus. Kind of series: Toxicity in ICR-DUB mouse assessed as grooming at 50 mg/kg, ip. Also noted: dose 50 mg/kg, route intraperitoneal. To be noted: in vivo. The class given is organism-based.
For series [27], the system named is Mus musculus. Kind of series: Neuroleptic activity in mouse assessed as suppression of conditioned avoidance behavior by measuring mean correct responses level at 20 mg/kg, ip administered 7 days prior to electric shock challenge. The class given is functional, organism-based. The arrangement: dose 20 mg/kg.

One may read the ED50 as the dose at which the effect has come halfway, by size or by number of responders. Turning to `O.O=C(O)/C=C/C(=O)O.O=C(c1ccc(F)cc1)C1CCN(CCCN2c3ccccc3Sc3ccccc32)CC1`, the Activity with Mus musculus [1] is 93%; with Mus musculus [2] it was 87%; with Mus musculus [3], 98%; in the series with Mus musculus [4] it was 75%; with Mus musculus [11], 97%; in the series with Mus musculus [12], 63%. For the same compound, the Activity in the series on Mus musculus [13] was determined as 70%. Also, the ED50 with Mus musculus [5] was 0.94 mg/kg; in the series with Mus musculus [6], 0.35 mg/kg; with Mus musculus [7] it was 1.27 mg/kg; in the series with Mus musculus [8] it was 12.1 mg/kg; in the series with Mus musculus [9], more than 50 mg/kg. In the series on Mus musculus [10], the ED50 entry is “inactive”.

As to `O=C(CCCN1CCC(O)(c2ccc(Cl)cc2)CC1)c1ccc(F)cc1` [HALOPERIDOL], the values for the ED50 with Mus musculus [5], in the series with Mus musculus [7] and in the series on Mus musculus [8] were 0.09 mg/kg, 0.58 mg/kg and 16 mg/kg, respectively. Further, in the series on Mus musculus [9], the median effective dose (ED50) result is “Active”.

For the compound `O=C(c1ccc(Cl)c(Cl)c1)C1CCN(CCCN2c3ccccc3Sc3ccc(Cl)cc32)CC1`, the Activity with Mus musculus [1] is listed as 95%; in the series on Mus musculus [2] it was 93%; in the series on Mus musculus [4], 92%; in the series on Mus musculus [11], 97%; in the series with Mus musculus [12], 97%; in the series with Mus musculus [13] it was 97%. For the same compound, in the series with Mus musculus [5], the ED50 was more than 16 mg/kg. Besides, the ED50 entry with Mus musculus [10] is “inactive”.

Turning to `CC(=O)c1ccc2c(c1)N(CCCN1CCC(C(=O)c3ccc(F)cc3)CC1)c1ccccc1S2.O.O=C(O)/C=C/C(=O)O`, the Activity with Mus musculus [1] stood at 55%; with Mus musculus [2], 55%; in the series with Mus musculus [3] it was 95%; in the series with Mus musculus [14] it was 100%; with Mus musculus [4], 43%; with Mus musculus [11] it was 95%. In addition, the figures for the Activity with Mus musculus [12] and in the series on Mus musculus [13] were 73% and 61%, respectively. Besides, the ED50 was 22.5 mg/kg with Mus musculus [8], 17.5 mg/kg in the series with Mus musculus [9], more than 64 mg/kg in the series with Mus musculus [15] and 60 mg/kg in the series with Mus musculus [16]. The ED50 entry in the series with Mus musculus [10] is “inactive”.

As to `O=C(O)/C=C/C(=O)O.O=C(c1ccc(F)cc1)C1CCN(CCCN2c3ccccc3Sc3ccc(Cl)cc32)CC1`, the Activity is listed as 40% in the series with Mus musculus [1]; 57% with Mus musculus [2]; 95% in the series on Mus musculus [3]; 32% with Mus musculus [4]; “Toxic” with Mus musculus [17]; “Toxic” in the series with Mus musculus [18]. In addition, the Activity result in the series with Mus musculus [19] is given as “Toxic”; in the series on Mus musculus [11] it was 96%; with Mus musculus [12] it was 80%; in the series on Mus musculus [13], 38%. In addition, the ED50 with Mus musculus [5] was found to be 0.17 mg/kg; in the series on Mus musculus [6], 0.53 mg/kg; in the series with Mus musculus [7] it was 0.72 mg/kg; in the series on Mus musculus [8] it was 4.6 mg/kg; with Mus musculus [9], 8.8 mg/kg; with Mus musculus [15], 20.9 mg/kg. For the same compound, the ED50 with Mus musculus [16] is more than 60 mg/kg. Moreover, the ED50 entry in the series with Mus musculus [10] was “inactive”.

`CN(C)CCCN1c2ccccc2Sc2ccc(Cl)cc21` [CHLORPROMAZINE]: the Activity came to 72% in the series on Mus musculus [1]; 88% in the series on Mus musculus [2]; 95% in the series on Mus musculus [3]; 37% in the series on Mus musculus [4]; 96% in the series with Mus musculus [11]; 42% with Mus musculus [12]. Also, the Activity in the series on Mus musculus [13] is recorded as 28%. Further, the ED50 in the series with Mus musculus [5] is 0.28 mg/kg; with Mus musculus [7], 3.65 mg/kg; in the series on Mus musculus [8], more than 32 mg/kg. Further, the ED50 entry with Mus musculus [9] is “Active”.

As to `O=C(O)/C=C/C(=O)O.O=C(c1ccc(F)cc1)C1CCN(CCCN2c3ccccc3Sc3ccc(C(F)(F)F)cc32)CC1` [DUOPERONE FUMARATE], the Activity with Mus musculus [1] is 45%; in the series on Mus musculus [2] it was 58%; in the series with Mus musculus [3], 58%; with Mus musculus [14] it was 58%; in the series with Mus musculus [20] it was 95%; in the series with Mus musculus [21], “Toxic”. Also, the Activity was 80% in the series with Mus musculus [4]; “Toxic” with Mus musculus [23]; “Toxic” in the series with Mus musculus [24]; “Non-toxic” in the series on Mus musculus [25]; “Non-toxic” in the series on Mus musculus [26]; 92% in the series with Mus musculus [11]. The Activity stood at 98% with Mus musculus [12] and 88% with Mus musculus [13]. The ED50 in the series on Mus musculus [8] was 4.7 mg/kg; with Mus musculus [9] it was 15.2 mg/kg; in the series on Mus musculus [15], 27 mg/kg; in the series on Mus musculus [16] it was 28.4 mg/kg; with Mus musculus [22] it was 26.5 mg/kg; in the series with Mus musculus [10], 45.5 mg/kg.

As for `OC1(c2ccc(Cl)c(C(F)(F)F)c2)CCN(CCCC(c2ccc(F)cc2)c2ccc(F)cc2)CC1` [PENFLURIDOL], the outcome in the series on Mus musculus [27] was Active. Further, the ED50 in the series on Mus musculus [5] came to 1.28 mg/kg; in the series on Mus musculus [6] it was 1.82 mg/kg; in the series with Mus musculus [7], 1.52 mg/kg; with Mus musculus [8], 3 mg/kg; in the series on Mus musculus [9], 17 mg/kg; in the series on Mus musculus [15], 47.5 mg/kg. The ED50 entry in the series on Mus musculus [16] was “Active”.
